{"data": "Measurements pooled from the literature", "effect on": "enzyme activity", "action": "inhibitor", "ABL1 Y253F": "Tyrosine-protein kinase ABL1 (ABL1, Homo sapiens, UniProt P00519, Y253F)", "ABL1 T315I": "Tyrosine-protein kinase ABL1 (ABL1, Homo sapiens, UniProt P00519, T315I)", "ABL1": "Tyrosine-protein kinase ABL1 (ABL1, Homo sapiens, UniProt P00519)", "note": "Lines come from different studies, so protocols differ."}
{"target": "ABL1 Y253F", "tested at": "1 µM", "inhibition [%]": 2, "SMILES": "COc1cc2ncnc(Nc3ccc(Oc4ccccc4)c(C)c3C)c2cc1OC"}
{"target": "ABL1 Y253F", "technique": "radiometric", "tested at": "1 µM", "inhibition [%]": 78, "SMILES": "CNC(=O)c1cc2c(Oc3ccc(NC(=O)C4(C(=O)Nc5ccc(F)cc5)CC4)cc3)ccnc2cc1OC"}
{"target": "ABL1 T315I", "tested at": "0.1 µM", "inhibition [%]": -1.5, "SMILES": "CC/C(=N\\NC(=O)NCc1cccc(O)c1)c1ccc(O)c(C)c1O"}
{"target": "ABL1 T315I", "tested at": "10 µM", "inhibition [%]": 2, "SMILES": "O=C(CSc1nc2nccnc2c(=O)n1CCc1ccccc1)Nc1nccs1"}
{"target": "ABL1", "technique": "FRET", "tested at": "10 µM", "inhibition [%]": 31, "SMILES": "CN(C)C1CCN(CC#Cc2nn(C3CCCC3)c3nc(NCc4ccccc4)ncc23)C1 (stereo not drawn)"}
{"target": "ABL1", "tested at": "10 µM", "inhibition [%]": 2, "SMILES": "CS(=O)(=O)Nc1cccc(-c2csc(NC(=O)CSc3nc4nccnc4c(=O)n3CCc3ccccc3)n2)c1"}
{"target": "ABL1 T315I", "tested at": "1 µM", "inhibition [%]": 5, "SMILES": "COc1cc2ncnc(Nc3ccc(Oc4ccccc4)cc3C)c2cc1OC"}
{"target": "Tyrosine-protein kinase ABL1 (ABL1, Homo sapiens, UniProt P00519, Q252H)", "tested at": "1 µM", "inhibition [%]": 96, "SMILES": "COc1cc(-c2cc(-c3ccc(N4CCNCC4)cc3)cnc2N)cc(OC)c1OC"}
{"target": "ABL1", "tested at": "10 µM", "inhibition [%]": 1.8, "SMILES": "CNc1cccc2cc(C(=O)Nc3ccc(C(=O)O)cc3)c(=O)[nH]c12"}
